In ChEMBL document CHEMBL4265950, “Discovery of furyl/thienyl β-carboline derivatives as potent and selective PDE5 inhibitors with excellent vasorelaxant effect” (Eur J Med Chem, 2018):

Experiments:
[1] = target: T1, cGMP-specific 3',5'-cyclic phosphodiesterase (Homo sapiens, UniProt O76074); experiment: Inhibition of PDE5 (unknown origin)
[2] = Stability of the compound in PDE5 enzyme assay condition at 100 uM by HPLC analysis; assay type: ADME
[3] = target: T1, cGMP-specific 3',5'-cyclic phosphodiesterase; experiment: Inhibition of full length recombinant human N-terminal GST-tagged PDE5A1 expressed in baculovirus infected sf9 cells at 100 nM using FAM-cyclic-3',5-GMP as substrate after 1 hr by fluorescence polarization assay relative to control
Outline: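 Single-point test at 100 nM, reported as percent inhibition. Human PDE5 at 15 ng/mL with 100 nM FAM-cGMP in MOPS pH 7.5 buffer (MgCl2, EDTA, BSA, DTT), 1% DMSO final, 60 min at 25 °C. Binding agent added for 1 h, then fluorescence polarization read at […] nm.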

[4] = species: Homo sapiens; experiment: Selectivity ratio of Ki for PDE6 (unknown origin) to Ki for PDE5 (unknown origin)
[5] = species: Homo sapiens; experiment: Selectivity ratio of IC50 for PDE6 (unknown origin) to IC50 for PDE5 (unknown origin)
[6] = target: cGMP-dependent 3',5'-cyclic phosphodiesterase (Homo sapiens, UniProt O00408); experiment: Inhibition of recombinant human N-terminal FLAG-tagged PDE2A (2 to 941 residues) expressed in baculovirus infected sf9 cells using FAM-cyclic-3',5-AMP as substrate after 1 hr by fluorescence polarization assay
Outline: (§1)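 Fluorescence polarization assay run at 25 °C for 60 min in 40 mM MOPS pH 7.5, 0.5 mM EDTA, 15 mM MgCl2, 0.15 mg/mL BSA, 1 mM DTT, 0.05% ProClin 200. Contained 15 ng/mL PDE isoform and 100 nM FAM-cGMP or FAM-cAMP according to isoform, with 1% DMSO final. Binding agent added for 1 h at 25 °C; read at […] nm. IC50 from normalized nonlinear dose-response fit.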

[7] = target: Cone cGMP-specific 3',5'-cyclic phosphodiesterase subunit alpha' (Homo sapiens, UniProt P51160); experiment: Inhibition of full length recombinant human N-terminal GST-tagged PDE6C expressed in baculovirus infected sf9 cells using […] as substrate after 1 hr by fluorescence polarization assay
Cone cGMP-specific 3',5'-cyclic phosphodiesterase subunit alpha', sequence (P51160 whole entry): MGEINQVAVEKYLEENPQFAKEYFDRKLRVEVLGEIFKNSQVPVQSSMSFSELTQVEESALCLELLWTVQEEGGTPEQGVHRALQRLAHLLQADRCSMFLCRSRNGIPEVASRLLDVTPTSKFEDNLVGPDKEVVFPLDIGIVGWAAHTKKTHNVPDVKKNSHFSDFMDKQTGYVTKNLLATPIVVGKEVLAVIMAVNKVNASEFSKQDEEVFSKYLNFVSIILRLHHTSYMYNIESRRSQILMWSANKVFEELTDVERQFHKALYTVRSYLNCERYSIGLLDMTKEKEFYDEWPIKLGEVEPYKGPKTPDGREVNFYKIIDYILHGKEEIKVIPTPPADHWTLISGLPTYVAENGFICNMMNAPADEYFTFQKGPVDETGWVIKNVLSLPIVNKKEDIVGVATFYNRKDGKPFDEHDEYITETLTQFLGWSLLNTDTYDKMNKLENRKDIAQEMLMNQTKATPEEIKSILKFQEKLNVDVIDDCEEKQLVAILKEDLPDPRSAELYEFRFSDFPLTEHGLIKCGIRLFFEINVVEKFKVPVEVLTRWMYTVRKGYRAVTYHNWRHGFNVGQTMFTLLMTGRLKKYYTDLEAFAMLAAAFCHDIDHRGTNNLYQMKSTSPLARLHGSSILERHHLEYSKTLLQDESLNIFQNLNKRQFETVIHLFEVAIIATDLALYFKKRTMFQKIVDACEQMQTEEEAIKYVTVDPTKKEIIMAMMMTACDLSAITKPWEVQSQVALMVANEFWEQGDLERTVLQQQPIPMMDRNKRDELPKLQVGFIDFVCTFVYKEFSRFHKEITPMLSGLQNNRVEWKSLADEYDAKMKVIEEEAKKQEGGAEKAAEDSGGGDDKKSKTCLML

[8] = species: Homo sapiens; experiment: Selectivity index, ratio of IC50 for inhibition of full length recombinant human N-terminal GST-tagged PDE6C expressed in baculovirus infected sf9 cells to IC50 for inhibition of full length recombinant human N-terminal GST-tagged PDE5A1 expressed in baculovirus infected sf9 cells
[9] = target: cGMP-specific 3',5'-cyclic phosphodiesterase (Rattus norvegicus, UniProt O54735); experiment: (§2) Inhibition of PDE5 in Wistar rat mesentric arteries assessed as inhibition of phenylephrine-induced contraction by measuring increase in acetylcholine-induced vasorelaxation by pressure myographic method
Outline: (§3)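 Third-order rat mesenteric arteries (110–150 µm), 3–4 mm unbranched segments, cannulated in PSS (pH 7.4, 95% O2/5% CO2). Equilibrated 35 min while pressure was stepped 10→60 mmHg. Checked with 120 mM KCl and acetylcholine, then constricted with 20 µM phenylephrine (norepinephrine in text) and given compounds cumulatively. Ca²⁺-free PSS set maximal dilation. Outer diameter recorded as % relaxation; EC50 from normalized nonlinear fit.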

[10] = target: cGMP-specific 3',5'-cyclic phosphodiesterase (Rattus norvegicus) (UniProt O54735); experiment: as §2; outline: as §3
[11] = target: 3',5'-cyclic-AMP phosphodiesterase 4A (Homo sapiens, UniProt P27815); experiment: Inhibition of full length recombinant human N-terminal GST-tagged PDE4A1A expressed in baculovirus infected sf9 cells using FAM-cyclic-3',5-AMP as substrate after 1 hr by fluorescence polarization assay
3',5'-cyclic-AMP phosphodiesterase 4A, sequence (P27815 whole entry): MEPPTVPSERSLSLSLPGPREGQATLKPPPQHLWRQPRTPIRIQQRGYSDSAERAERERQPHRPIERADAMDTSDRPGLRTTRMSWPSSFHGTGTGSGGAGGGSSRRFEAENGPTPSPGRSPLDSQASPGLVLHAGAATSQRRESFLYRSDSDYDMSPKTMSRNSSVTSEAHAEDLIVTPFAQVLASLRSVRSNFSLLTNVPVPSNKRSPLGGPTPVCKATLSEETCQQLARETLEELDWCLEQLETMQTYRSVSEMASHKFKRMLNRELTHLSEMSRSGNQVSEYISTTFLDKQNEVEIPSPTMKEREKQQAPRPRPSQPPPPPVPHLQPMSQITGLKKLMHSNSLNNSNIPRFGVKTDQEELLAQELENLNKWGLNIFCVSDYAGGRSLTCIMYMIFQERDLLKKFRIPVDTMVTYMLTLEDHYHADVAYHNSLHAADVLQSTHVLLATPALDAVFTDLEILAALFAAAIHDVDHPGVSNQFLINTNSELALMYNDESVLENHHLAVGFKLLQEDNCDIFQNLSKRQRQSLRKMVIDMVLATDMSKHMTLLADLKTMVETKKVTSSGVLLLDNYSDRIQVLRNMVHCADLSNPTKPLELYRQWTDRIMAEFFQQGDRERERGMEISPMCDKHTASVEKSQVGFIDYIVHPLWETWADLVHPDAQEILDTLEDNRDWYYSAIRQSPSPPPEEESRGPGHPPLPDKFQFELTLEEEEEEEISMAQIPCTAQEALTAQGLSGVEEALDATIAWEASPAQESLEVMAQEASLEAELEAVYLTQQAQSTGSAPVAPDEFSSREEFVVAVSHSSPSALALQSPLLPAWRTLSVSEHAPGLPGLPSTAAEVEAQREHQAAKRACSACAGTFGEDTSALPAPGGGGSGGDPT

[12] = target: Dual 3',5'-cyclic-AMP and -GMP phosphodiesterase 11A (Homo sapiens, UniProt Q9HCR9); experiment: Inhibition of full length recombinant human N-terminal GST-tagged PDE11A4 expressed in baculovirus infected sf9 cells using FAM-cyclic-3',5-AMP as substrate after 1 hr by fluorescence polarization assay
Dual 3',5'-cyclic-AMP and -GMP phosphodiesterase 11A, sequence (Q9HCR9 whole entry): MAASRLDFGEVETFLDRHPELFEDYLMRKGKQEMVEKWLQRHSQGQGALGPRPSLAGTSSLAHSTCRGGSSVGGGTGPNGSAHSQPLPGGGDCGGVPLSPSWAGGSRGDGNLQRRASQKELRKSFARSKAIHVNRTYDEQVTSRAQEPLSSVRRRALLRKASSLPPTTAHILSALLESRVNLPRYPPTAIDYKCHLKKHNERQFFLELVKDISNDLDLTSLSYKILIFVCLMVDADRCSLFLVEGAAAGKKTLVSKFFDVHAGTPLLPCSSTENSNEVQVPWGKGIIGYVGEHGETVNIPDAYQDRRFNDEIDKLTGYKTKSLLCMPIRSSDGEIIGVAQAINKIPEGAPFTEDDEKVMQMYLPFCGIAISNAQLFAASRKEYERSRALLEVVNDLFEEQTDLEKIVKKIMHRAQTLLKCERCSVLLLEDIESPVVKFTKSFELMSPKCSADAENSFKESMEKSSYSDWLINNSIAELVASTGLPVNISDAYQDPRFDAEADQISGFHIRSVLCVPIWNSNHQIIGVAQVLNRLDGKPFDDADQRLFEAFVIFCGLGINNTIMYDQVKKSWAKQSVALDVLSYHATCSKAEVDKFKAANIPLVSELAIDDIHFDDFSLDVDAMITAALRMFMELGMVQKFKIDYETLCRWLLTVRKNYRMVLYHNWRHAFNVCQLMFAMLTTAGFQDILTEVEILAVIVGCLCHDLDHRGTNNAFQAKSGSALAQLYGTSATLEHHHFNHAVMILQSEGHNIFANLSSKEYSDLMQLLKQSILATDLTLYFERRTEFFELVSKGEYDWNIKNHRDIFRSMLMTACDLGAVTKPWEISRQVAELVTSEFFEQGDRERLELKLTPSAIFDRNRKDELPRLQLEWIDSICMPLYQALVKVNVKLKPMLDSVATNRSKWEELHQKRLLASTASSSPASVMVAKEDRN

[13] = species: Homo sapiens; experiment: Selectivity index, ratio of IC50 for inhibition of full length recombinant human N-terminal GST-tagged PDE11A4 expressed in baculovirus infected sf9 cells to IC50 for inhibition of full length recombinant human N-terminal GST-tagged PDE5A1 expressed in baculovirus infected sf9 cells
[14] = target: cGMP-inhibited 3',5'-cyclic phosphodiesterase 3B (Homo sapiens, UniProt Q13370); experiment: Inhibition of recombinant human N-terminal GST-tagged PDE3B (592 to end residues) expressed in baculovirus infected sf9 cells using FAM-cyclic-3',5-AMP as substrate after 1 hr by fluorescence polarization assay; outline: as §1
cGMP-inhibited 3',5'-cyclic phosphodiesterase 3B, sequence (Q13370 whole entry): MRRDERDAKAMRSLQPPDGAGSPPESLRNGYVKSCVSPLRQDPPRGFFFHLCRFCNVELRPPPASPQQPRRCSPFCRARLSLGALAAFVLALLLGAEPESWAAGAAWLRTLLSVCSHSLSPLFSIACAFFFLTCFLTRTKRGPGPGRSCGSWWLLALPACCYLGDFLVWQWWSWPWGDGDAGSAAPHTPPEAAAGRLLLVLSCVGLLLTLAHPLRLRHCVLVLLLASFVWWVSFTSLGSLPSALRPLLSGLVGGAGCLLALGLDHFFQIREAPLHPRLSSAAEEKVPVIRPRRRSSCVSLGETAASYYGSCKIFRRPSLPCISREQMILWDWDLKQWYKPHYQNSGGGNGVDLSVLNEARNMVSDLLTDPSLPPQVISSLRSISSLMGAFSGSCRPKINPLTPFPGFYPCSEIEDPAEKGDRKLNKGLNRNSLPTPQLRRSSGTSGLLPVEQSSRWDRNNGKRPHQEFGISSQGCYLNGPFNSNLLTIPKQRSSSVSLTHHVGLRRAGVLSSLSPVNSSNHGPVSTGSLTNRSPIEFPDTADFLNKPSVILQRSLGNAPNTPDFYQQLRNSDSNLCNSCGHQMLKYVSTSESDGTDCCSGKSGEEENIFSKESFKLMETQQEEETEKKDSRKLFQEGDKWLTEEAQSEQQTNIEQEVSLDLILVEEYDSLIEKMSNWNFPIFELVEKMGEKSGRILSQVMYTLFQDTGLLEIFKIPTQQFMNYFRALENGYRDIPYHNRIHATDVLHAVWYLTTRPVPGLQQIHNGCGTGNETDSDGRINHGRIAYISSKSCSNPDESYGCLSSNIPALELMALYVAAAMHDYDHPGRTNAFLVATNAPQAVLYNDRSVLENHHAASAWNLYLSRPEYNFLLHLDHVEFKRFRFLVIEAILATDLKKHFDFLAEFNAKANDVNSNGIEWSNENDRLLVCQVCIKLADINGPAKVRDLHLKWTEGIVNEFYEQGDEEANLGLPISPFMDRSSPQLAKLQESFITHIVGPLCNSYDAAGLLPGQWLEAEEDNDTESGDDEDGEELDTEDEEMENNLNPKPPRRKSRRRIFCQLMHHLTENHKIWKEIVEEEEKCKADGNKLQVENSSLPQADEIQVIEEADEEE

[15] = target: T1, cGMP-specific 3',5'-cyclic phosphodiesterase; experiment: Inhibition of full length recombinant human N-terminal GST-tagged PDE5A1 expressed in baculovirus infected sf9 cells using FAM-cyclic-3',5-GMP as substrate after 1 hr by fluorescence polarization assay
[16] = target: Dual specificity calcium/calmodulin-dependent 3',5'-cyclic nucleotide phosphodiesterase 1A (Homo sapiens, UniProt P54750); experiment: Inhibition of full length recombinant human N-terminal GST-tagged PDE1A expressed in baculovirus infected sf9 cells using FAM-cyclic-3',5-AMP as substrate after 1 hr by fluorescence polarization assay; outline: as §1
Dual specificity calcium/calmodulin-dependent 3',5'-cyclic nucleotide phosphodiesterase 1A, sequence (P54750 whole entry): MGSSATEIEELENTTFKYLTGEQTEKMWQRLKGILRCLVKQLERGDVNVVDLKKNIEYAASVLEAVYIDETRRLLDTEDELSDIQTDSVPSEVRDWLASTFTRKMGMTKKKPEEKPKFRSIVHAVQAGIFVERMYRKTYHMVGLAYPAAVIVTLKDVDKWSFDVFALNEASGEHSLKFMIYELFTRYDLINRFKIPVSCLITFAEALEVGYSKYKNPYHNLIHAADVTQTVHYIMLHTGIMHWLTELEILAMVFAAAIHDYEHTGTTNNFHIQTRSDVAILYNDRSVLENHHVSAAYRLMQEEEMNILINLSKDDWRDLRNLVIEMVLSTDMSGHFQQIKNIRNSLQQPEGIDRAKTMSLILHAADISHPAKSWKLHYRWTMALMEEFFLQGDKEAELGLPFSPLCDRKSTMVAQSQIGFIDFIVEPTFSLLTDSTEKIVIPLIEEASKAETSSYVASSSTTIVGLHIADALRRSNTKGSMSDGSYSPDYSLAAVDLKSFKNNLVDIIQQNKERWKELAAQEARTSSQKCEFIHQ

[17] = target: High affinity 3',5'-cyclic-AMP phosphodiesterase 7A (Homo sapiens, UniProt Q13946); experiment: Inhibition of recombinant human N-terminal GST-tagged PDE7A (122 to end residues) expressed in baculovirus infected sf9 cells using FAM-cyclic-3',5-AMP as substrate after 1 hr by fluorescence polarization assay; outline: as §1
[18] = target: High affinity cAMP-specific and IBMX-insensitive 3',5'-cyclic phosphodiesterase 8A (Homo sapiens, UniProt O60658); experiment: Inhibition of full length recombinant human N-terminal GST-tagged PDE8A1 expressed in baculovirus infected sf9 cells using FAM-cyclic-3',5-AMP as substrate after 1 hr by fluorescence polarization assay; outline: as §1
[19] = target: High affinity cGMP-specific 3',5'-cyclic phosphodiesterase 9A (Homo sapiens, UniProt O76083); experiment: Inhibition of full length recombinant human N-terminal GST-tagged PDE9A2 expressed in baculovirus infected sf9 cells using […] as substrate after 1 hr by fluorescence polarization assay; outline: as §1
High affinity cGMP-specific 3',5'-cyclic phosphodiesterase 9A, sequence (O76083 whole entry, the tested form may be a part): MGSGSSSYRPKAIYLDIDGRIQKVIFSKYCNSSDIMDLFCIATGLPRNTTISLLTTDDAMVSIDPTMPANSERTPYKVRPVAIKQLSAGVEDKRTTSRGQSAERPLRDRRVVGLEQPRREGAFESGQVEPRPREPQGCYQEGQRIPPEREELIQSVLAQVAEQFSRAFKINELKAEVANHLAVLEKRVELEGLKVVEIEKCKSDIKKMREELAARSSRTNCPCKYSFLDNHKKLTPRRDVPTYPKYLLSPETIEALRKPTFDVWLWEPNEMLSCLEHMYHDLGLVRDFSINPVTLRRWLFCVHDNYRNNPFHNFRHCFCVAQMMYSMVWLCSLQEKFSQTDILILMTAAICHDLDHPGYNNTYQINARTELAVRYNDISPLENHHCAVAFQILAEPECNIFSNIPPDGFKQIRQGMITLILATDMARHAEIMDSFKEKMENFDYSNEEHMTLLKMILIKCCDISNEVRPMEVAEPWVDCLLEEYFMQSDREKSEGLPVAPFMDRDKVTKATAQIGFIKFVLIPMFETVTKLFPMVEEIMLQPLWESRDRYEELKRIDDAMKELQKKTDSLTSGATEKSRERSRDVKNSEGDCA

[20] = target: cAMP and cAMP-inhibited cGMP 3',5'-cyclic phosphodiesterase 10A (Homo sapiens, UniProt Q9Y233); experiment: Inhibition of recombinant human N-terminal GST-tagged PDE10A1 (2 to 789 residues) expressed in baculovirus infected sf9 cells using FAM-cyclic-3',5-AMP as substrate after 1 hr by fluorescence polarization assay; outline: as §1

| inhibition [3] [%] | IC50 [6] [nM] | IC50 [7] [nM] | EC50 [9] [nM] | percent relaxation [10] | IC50 [11] [nM] | IC50 [12] [nM] | IC50 [14] [nM] | IC50 [15] [nM] | IC50 [16] [nM] | Structure (SMILES) | Ratio IC50 [8] | Ratio IC50 [13] | also measured |
| --- | --- | --- | --- | --- | --- | --- | --- | --- | --- | --- | --- | --- | --- |
|  |  |  |  |  |  |  |  |  |  | COc1ccc(-c2cnc(N3CC(=O)c4c([nH]c5ccccc45)C3c3ccc4c(c3)OCO4)nc2)cc1OC (racemic) |  |  | Ki [1]: 8 nM |
| 25.2 |  |  |  |  |  |  |  |  |  | CCc1ccc(C(=O)c2[nH]c3ccccc3c2CCNc2ccc(-c3ccccn3)cn2)s1 |  |  | Stability [2]: Stable |
|  |  |  |  |  |  |  |  |  |  | CCCCCN1C(=O)[C@@H]2Cc3c([nH]c4ccccc34)[C@@H](c3ccc(Br)s3)N2C1=O |  |  | IC50 [1]: 170 nM |
|  |  |  |  |  |  |  |  |  |  | COc1ccc(CNc2nc(N3CCC[C@H]3CO)ncc2C(=O)NCc2ncccn2)cc1Cl |  |  | Ratio Ki [4]: 1000 |
|  |  |  |  |  |  |  |  |  |  | CCc1ccc(C2c3[nH]c4ccccc4c(=O)c3CN2c2ncc(-c3ccccn3)cn2)s1 (stereo unspecified) |  |  | Ratio IC50 [5]: 8 |
|  |  |  |  |  |  |  |  |  |  | COc1ccc(CN=c2[nH]c(N3CCC[C@H]3CO)ncc2C(=O)NCc2ncccn2)cc1Cl |  |  | Ki [1]: 5 nM |
| 96 | > 20000 | > 1000 | 71 | Dose-dependent effect | > 10000 | 173 | > 20000 | 8.68 | > 20000 | Cc1ccc([C@@H]2c3[nH]c4ccccc4c3C[C@@H]3C(=O)N(C)CC(=O)N23)s1 | > 115 | 20 |  |
|  |  |  |  |  |  |  |  |  |  | CC(C)(C)Oc1ccc(Cc2[nH]c(-c3ccco3)c3c(=O)c4ccccc4oc23)cc1 |  |  | IC50 [1]: 240 nM |
|  |  |  |  |  |  |  |  |  |  | CCN1C(=O)[C@@H]2Cc3c([nH]c4ccccc34)[C@@H](c3ccc(Br)s3)N2C1=O |  |  | IC50 [1]: 160 nM |
| 98.4 | > 20000 | > 1000 | 725 | Dose-dependent effect | > 10000 | 119 | > 20000 | 12.7 | > 20000 | CCc1ccc([C@@H]2c3[nH]c4ccccc4c3C[C@@H]3C(=O)N(C)CC(=O)N23)o1 | > 79 | 9 | Stability [2]: Stable |
|  |  |  |  |  |  |  |  |  |  | c1ccc(CNc2ncnc3sc4c(c23)CCCCC4)cc1 |  |  | IC50 [1]: 190 nM |
|  |  |  |  |  |  |  |  |  |  | CN1CCN(C(=O)c2ccc(-c3ccc(C(=O)N4CCc5c([nH]c6ccccc56)C4c4ccc5c(c4)OCO5)o3)cc2)CC1 (racemic) |  |  | Ratio Ki [4]: 187; Ki [1]: 8 nM |
| 85.4 | > 20000 | 62 | 191 | Dose-dependent effect | > 10000 | 4 | > 20000 | 10.5 | > 20000 | CCN1C(=O)[C@@H]2Cc3c([nH]c4ccccc34)[C@@H](c3ccc(C)o3)N2C1=O | 6 | 0.4 |  |
| 85.8 | > 20000 | > 1000 | 225 | Dose-dependent effect | > 10000 | 99 | > 20000 | 8.44 | > 20000 | CCc1ccc([C@@H]2c3[nH]c4ccccc4c3C[C@@H]3C(=O)N(CC)C(=O)N23)o1 | > 118 | 12 |  |
| 46.1 |  |  |  |  |  |  |  |  |  | CCNC(=O)N1[C@H](c2ccc(CC)o2)c2[nH]c3ccccc3c2C[C@@H]1C(=O)OC |  |  | Stability [2]: Stable |
| 91.4 | > 20000 | > 1000 | 103 | Dose-dependent effect | > 10000 | 169 | > 20000 | 7.02 | > 20000 | CCc1ccc([C@@H]2c3[nH]c4ccccc4c3C[C@@H]3C(=O)N(CC)C(=O)N23)s1 | > 142 | 24 |  |
| 94.1 | > 20000 | 56 | 58 | Dose-dependent effect | > 10000 | > 1000 | > 20000 | 5.24 | > 20000 | CCc1ccc([C@@H]2c3[nH]c4ccccc4c3C[C@H]3C(=O)N(CC)C(=O)N23)s1 | 11 | > 190 | Stability [2]: Stable |
| 73.3 |  | 288 |  |  |  | 634 |  | 52.5 |  | CCc1ccc(C2c3[nH]c4ccccc4c3C(=O)CN2c2ncc(-c3ccc(OC)c(OC)c3)cn2)o1 (stereo unspecified) | 5 | 12 | Stability [2]: Stable |
|  |  |  |  |  |  |  |  |  |  | CCc1ccc(C2c3[nH]c4ccccc4c(=O)c3CN2c2ncc(-c3ccccn3)cn2)o1 (stereo unspecified) |  |  | Ratio IC50 [5]: 4; IC50 [1]: 0.53 nM |
| 47.8 |  |  |  |  |  |  |  | 227 |  | CCNC(=O)c1cc2c([nH]c3ccccc32)c(-c2ccc(CC)s2)n1 |  |  | Stability [2]: Stable |
|  | > 10000 |  | 78 |  |  |  | > 10000 |  | > 10000 | CN1CC(=O)N2[C@H](c3ccc4c(c3)OCO4)c3[nH]c4ccccc4c3C[C@@H]2C1=O |  |  | IC50 [17]: > 10000 nM; IC50 [18]: > 10000 nM; IC50 [19]: > 10000 nM; IC50 [20]: > 10000 nM |
| 99.2 | > 20000 | 136 | 55 | Dose-dependent effect | > 10000 | 219 | > 20000 | 7.2 | > 20000 | CN1CC(=O)N2[C@H](c3ccc(Br)s3)c3[nH]c4ccccc4c3C[C@@H]2C1=O | 19 | 30 |  |
|  |  |  |  |  |  |  |  |  |  | CCc1ccc(C2c3[nH]c4ccccc4c3CCN2c2ccc(-c3ccccn3)cn2)s1 (stereo unspecified) |  |  | IC50 [1]: 86 nM |
